Data reported in ChEMBL document CHEMBL1146596, “New lupane derived compounds with pro-apoptotic activity in cancer cells: synthesis and structure-activity relationships” (2003).

How the values were obtained:
DU-145 = experiment: Tested for cytotoxicity against human prostate cancer DU145 cell line; format: functional
Outline: (§1)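 Cells were kept in DMEM/RPMI 1640 with 10% fetal calf serum, 2 mM glutamine and antibiotics. They were seeded at 2500–30 000 cells/well according to growth characteristics and preincubated 24 h at 37 °C, 5% CO2. Four-fold compound dilutions were tested in duplicate for 72 h. MTT was then added for 1–4 h, the formazan was dissolved in 10% SDS (pH 5.5) overnight, and OD was read at 540 nm. Survival was taken relative to mean control, and TCS50 was derived from dose–response curves.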

A549 = experiment: Tested for cytotoxicity against human lung adenocarcinoma A549 cell line; format: functional; outline: as §1
K562 [1] = experiment: Tested for cytotoxicity against human […] leukemia K562-ARA-C cell line; format: functional; outline: as §1
CCRF-CEM [2] = experiment: Cytotoxicity against chemosensitive CEM-T lymphoblastc leukemia cell line.; format: functional, Homo sapiens; outline: as §1
OVCAR-3 = experiment: Tested for cytotoxicity against human ovarian cancer OVCAR-3 cell line; format: functional; outline: as §1
CEM-VCR 1/F3 = experiment: Tested for cytotoxicity against human T-lymphoblastic leukemia CEM-VCR 1/F3 cell line; format: functional; outline: as §1
SAOS-2 = experiment: Tested for cytotoxicity against human […] Saos2 cell line; format: functional; outline: as §1
K562 [3] = experiment: Tested for cytotoxicity against human […] leukemia K562 cell line; format: functional; outline: as §1
SW-620 = experiment: Tested for cytotoxicity against human colon cancer SW620 cell line; format: functional; outline: as §1
MDA-MB-238 = experiment: Tested for cytotoxicity against human breast cancer MDA-MB-238 cell line; format: functional; outline: as §1
HT-29 = experiment: Tested for cytotoxicity against human colon cancer HT-29 cell line; format: functional; outline: as §1
SK-MEL3 = experiment: Tested for cytotoxicity against human melanoma MEL-3 cell line; format: functional; outline: as §1
CEM-VCR = experiment: Tested for cytotoxicity against human T-lymphoblastic leukemia CEM-VCR bulk cell line; format: functional; outline: as §1
CEM-VCR 1/D/5 = experiment: Tested for cytotoxicity against human T-lymphoblastic leukemia CEM-VCR 1/D5 cell line; format: functional; outline: as §1
CEM-DNR [4] = experiment: Tested for cytotoxicity against human T-lymphoblastic leukemia CEM-DNR bulk cell line; format: functional; outline: as §1
K562 [5] = experiment: Tested for cytotoxicity against human […] leukemia K562-GEM cell line; format: functional; outline: as §1
B16 [6] = experiment: Tested for cytotoxicity against mouse melanoma B16F cell line; format: functional; outline: as §1
NIH3T3 = experiment: Tested for cytotoxicity against mouse immortalized fibroblast NIH3T3 cell line; format: functional; outline: as §1
CEM-DNR [7] = experiment: Tested for cytotoxicity against human T-lymphoblastic leukemia CEM-DNR 1/C2 cell line; format: functional; outline: as §1
Caco-2 = experiment: Tested for cytotoxicity against human colon cancer Caco-2 cell line; format: functional; outline: as §1
HepG2 = experiment: Tested for cytotoxicity against human hepatocellular carcinoma HepG2 cell line; format: functional; outline: as §1
LNCaP = experiment: Tested for cytotoxicity against human prostate cancer LNCaP cell line; format: functional; outline: as §1
K562 [8] = experiment: Tested for cytotoxicity against human […] leukemia K562-CdA cell line; format: functional; outline: as §1
U2OS = experiment: Tested for cytotoxicity against human osteosarcoma U2OS cell line; format: functional; outline: as §1
MCF7 = experiment: Tested for cytotoxicity against human breast cancer MCF-7 cell line; format: functional; outline: as §1
B16 [9] = experiment: Tested for cytotoxicity against mouse melanoma B16 cell line; format: functional; outline: as §1
CCRF-CEM [10] = experiment: Tested for cytotoxicity against human T-lymphoblastic leukemia CEM cell line; format: functional; outline: as §1
Homo sapiens = organism: Homo sapiens; experiment: Tested for cytotoxicity against human normal lymphocytes; format: functional; outline: as §1
U-87 MG = experiment: Tested for cytotoxicity against human glioblastoma U87MG cell line; format: functional, U-87MG ATCC; outline: as §1
BT-549 = experiment: Tested for cytotoxicity against human breast cancer BT549 cell line; format: functional; outline: as §1
K562 [11] = experiment: Tested for cytotoxicity against human […] leukemia K562-FLU D-CEM cell line; format: functional
Outline: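 Cytotoxicity by MTT in fludarabine-resistant K562 subline (K562-FLUD), cultured in DMEM/RPMI 1640 with 10% fetal calf serum. Cells seeded at 2500–30 000/well, preincubated 24 h at 37 °C, 5% CO2. Fourfold dilutions in duplicate, 72 h exposure. MTT 1–4 h, formazan dissolved in 10% SDS overnight, OD 540 nm. Survival relative to control; TCS50 taken from dose–response curves.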

Structure (SMILES)	TCS50 (DU-145)	TCS50 (A549)	TCS50 (K562 [1])	TCS50 (CCRF-CEM [2])	TCS50 (OVCAR-3)	TCS50 (CEM-VCR 1/F3)	TCS50 (SAOS-2)	TCS50 (K562 [3])	TCS50 (SW-620)	TCS50 (MDA-MB-238)	TCS50 (HT-29)	TCS50 (SK-MEL3)	TCS50 (CEM-VCR)	TCS50 (CEM-VCR 1/D/5)	TCS50 (CEM-DNR [4])	TCS50 (K562 [5])	TCS50 (B16 [6])	TCS50 (NIH3T3)	TCS50 (CEM-DNR [7])	TCS50 (HepG2)	also measured
COC(=O)[C@@]12CC[C@]3(C)[C@H](CC[C@@H]4[C@@]5(C)CC[C@H](OC(C)=O)C(C)(C)[C@@H]5CC[C@]43C)C1=C(C(C)C)C(=O)C2=O	1.98 µM	6.7 µM	6.42 µM	4.4 µM	4.65 µM	38.3 µM	7.9 µM	1.85 µM	5.89 µM	3.28 µM	5.23 µM	5.86 µM	28.2 µM	12.5 µM	5.18 µM	5.04 µM	67.9 µM	96.8 µM	10.3 µM	5.14 µM	TCS50 (Caco-2): 8.13 µM; TCS50 (LNCaP): 3.26 µM; TCS50 (K562 [8]): 5.17 µM; TCS50 (U2OS): 4.28 µM; TCS50 (MCF7): 12.9 µM; TCS50 (B16 [9]): 35.4 µM; TCS50 (CCRF-CEM [10]): 4.4 µM; TCS50 (Homo sapiens): 85.3 µM; TCS50 (U-87 MG): 23.8 µM; TCS50 (BT-549): 15.3 µM; TCS50 (K562 [11]): 4.85 µM
C=C(C)[C@@H]1CC[C@]2(C(=O)O)CC[C@]3(C)[C@H](CC[C@@H]4[C@@]5(C)CC[C@H](O)C(C)(C)[C@@H]5CC[C@]43C)[C@@H]12 [BETULINIC ACID]	241 µM	79.3 µM	>250 µM	20 µM	164 µM	19.1 µM	>250 µM	53.9 µM	>250 µM	195 µM	>250 µM	2.65 µM	68.5 µM	24.1 µM	>250 µM	101 µM	4.6 µM	>250 µM	>250 µM	3.61 µM	TCS50 (LNCaP): 244 µM; TCS50 (K562 [8]): >250 µM; TCS50 (U2OS): >250 µM; TCS50 (MCF7): 194 µM; TCS50 (B16 [9]): 30.5 µM; TCS50 (CCRF-CEM [10]): >250 µM; TCS50 (Homo sapiens): >250 µM; TCS50 (U-87 MG): >228 µM; TCS50 (BT-549): >250 µM; TCS50 (K562 [11]): >250 µM
C=C(C=O)[C@@H]1CC[C@]2(C(=O)O)CC[C@]3(C)[C@H](CC[C@@H]4[C@@]5(C)CC[C@H](OC(C)=O)C(C)(C)[C@@H]5CC[C@]43C)C12 (stereo partly drawn)	2.75 µM	43.27 µM	1.59 µM	4 µM	2.59 µM	5.94 µM	4.8 µM	15.12 µM	5.86 µM	2.37 µM	12.31 µM	3.68 µM	6.95 µM	7.82 µM	3.26 µM	2.36 µM	12.4 µM	15.7 µM	1.58 µM	7.12 µM	TCS50 (Caco-2): 7.72 µM; TCS50 (LNCaP): 3.55 µM; TCS50 (K562 [8]): 2.13 µM; TCS50 (U2OS): 3.94 µM; TCS50 (MCF7): 4.3 µM; TCS50 (B16 [9]): 9.32 µM; TCS50 (CCRF-CEM [10]): 4 µM; TCS50 (Homo sapiens): 24.9 µM; TCS50 (U-87 MG): 98.3 µM; TCS50 (BT-549): 6.28 µM; TCS50 (K562 [11]): 1.27 µM
CC(=O)OC[C@@]1(C(=O)O)CC[C@]2(C)[C@H](CC[C@@H]3[C@@]4(C)CC[C@H](OC(C)=O)C(C)(C)[C@@H]4CC[C@]32C)C1=O	0.84 µM	2.8 µM	0.63 µM	1 µM	0.9 µM	3.27 µM	1.78 µM	0.19 µM	1.22 µM	1.35 µM	3.57 µM	1.28 µM	2.51 µM	2.93 µM	1.05 µM	0.94 µM	4.66 µM	7.21 µM	0.61 µM	1.67 µM	TCS50 (Caco-2): 2.97 µM; TCS50 (LNCaP): 1.12 µM; TCS50 (K562 [8]): 0.28 µM; TCS50 (U2OS): 1.53 µM; TCS50 (MCF7): 2.3 µM; TCS50 (B16 [9]): 0.43 µM; TCS50 (CCRF-CEM [10]): 1 µM; TCS50 (Homo sapiens): 12.5 µM; TCS50 (U-87 MG): 1.85 µM; TCS50 (BT-549): 2.03 µM; TCS50 (K562 [11]): 0.35 µM
